Results as given in ChEMBL document CHEMBL5214977, “Discovery and Optimization of Quinoline Analogues as Novel Potent Antivirals against Enterovirus D68” (J Med Chem, 2022).
The source made the active and inactive calls. The calls are words filed in the database; no cut-off is given here.

Experiments:
[1] = Oral bioavailability in Sprague-Dawley rat at 5 mg/kg measured upto 24 hrs by LC-MS/MS analysis; assay type: ADME, organism-based; settings: in vivo
How it was run: (§1)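 Male SD rats (6–9 or 6–8 weeks old, n = 3 per route) received a single 1 mg/kg iv or 5 mg/kg po dose. The vehicle was 5% DMSO/5% Solutol HS-15/90% water or 5% DMSO/95% HP-β-CD in water. Jugular blood was drawn into heparin at 0.083 (iv only), 0.25, 0.5, 1, 2, 4, 6 and 24 h. Plasma was analysed by LC-MS/MS. Values are mean ± SD.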

[2] = Selectivity index, ratio of CC50 for human RD cells to EC50 for Enterovirus-D68 US/MO/14-18947 infected in human RD cells; assay type: toxicity, cell-based; settings: read-out: Ratio CC50/EC50
How it was run: (§2)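 EC50 came from a CPE reduction assay. RD cells (1.5 × 10^4 per well, grown 24 h) were infected with 100 TCID50 of the named strain and given 3-fold dilutions from 0.01 to 200 μM. After 72 h at 37 °C, ATP was read by CellTiter-Glo and normalized to infected and uninfected controls. CC50 came from uninfected cells under the same dilutions, 72 h and ATP readout. SI = CC50/EC50.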

[3] = Selectivity index, ratio of CC50 for human RD cells to EC50 for Enterovirus-D68 US/KY/14-18953 infected in human RD cells; assay type: toxicity, cell-based; settings: read-out: Ratio CC50/EC50; how it was run: as §2
[4] = Selectivity index, ratio of CC50 for human RD cells to EC50 for Enterovirus-D68 fermon infected in human RD cells; assay type: toxicity, cell-based; settings: read-out: Ratio CC50/EC50; how it was run: as §2
[5] = test system: enterovirus D68; experiment: Antiviral activity against Enterovirus-D68 STL-2014-12 infected in human RD cells assessed as reduction in virus induced cytopathic effect by measuring ATP level incubated for 72 hrs by cell titer-glo luminescent cell viability assay; assay type: functional, organism-based
How it was run: (§3)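 RD cells seeded at 1.5 × 10^4/well and grown 24 h, then given 100 TCID50 virus plus compound in 3-fold dilutions (0.01–200 μM). DMSO control. Incubated 37 °C for 72 h; ATP read by CellTiter-Glo luminescence and normalized to uninfected and infected controls. EC50 is the concentration giving 50% CPE reduction. Strains: STL-2014-12, US/KY/14-18953, US/MO/14-18947, Fermon.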

[6] = C0 in Sprague-Dawley rat at 1 mg/kg, iv measured upto 24 hrs by LC-MS/MS analysis; assay type: ADME, organism-based; settings: in vivo; how it was run: as §1
[7] = test system: enterovirus D68; experiment: Antiviral activity against Enterovirus-D68 fermon infected in human RD cells assessed as reduction in virus induced cytopathic effect by measuring ATP level incubated for 72 hrs by cell titer-glo luminescent cell viability assay; assay type: functional, organism-based; settings: Enterovirus D; how it was run: as §3
[8] = test system: enterovirus D68; experiment: Antiviral activity against Enterovirus-D68 US/KY/14-18953 infected in human RD cells assessed as reduction in virus induced cytopathic effect by measuring ATP level incubated for 72 hrs by cell titer-glo luminescent cell viability assay; assay type: functional, organism-based; settings: Enterovirus D, US/KY/14-18953, RD; how it was run: as §3
[9] = Half life in Sprague-Dawley rat at 5 mg/kg, po measured upto 24 hrs by LC-MS/MS analysis; assay type: ADME, organism-based; settings: in vivo; how it was run: as §1
[10] = AUC (0 to t) in Sprague-Dawley rat at 5 mg/kg, po measured upto 24 hrs by LC-MS/MS analysis; assay type: ADME, organism-based; parameters: dose 5 mg/kg, time < 24 hrs, route po; settings: in vivo; how it was run: as §1
[11] = test system: enterovirus D68; experiment: Antiviral activity against Enterovirus-D68 US/MO/14-18947 infected in human RD cells assessed as reduction in virus induced cytopathic effect by measuring ATP level incubated for 72 hrs by cell titer-glo luminescent cell viability assay; assay type: functional, organism-based; settings: Enterovirus D, US/MO/14-18947, RD; how it was run: as §3
[12] = Cmax in Sprague-Dawley rat at 5 mg/kg, po measured upto 24 hrs by LC-MS/MS analysis; assay type: ADME, organism-based; parameters: dose 5 mg/kg, time < 24 hrs, route po; settings: in vivo; how it was run: as §1
[13] = AUC (0 to infinity) in Sprague-Dawley rat at 5 mg/kg, po measured upto 24 hrs by LC-MS/MS analysis; assay type: ADME, organism-based; parameters: time < 24 hrs, dose 5 mg/kg, route po; settings: in vivo; how it was run: as §1
[14] = AUC(0 to t) in Sprague-Dawley rat at 1 mg/kg, iv measured upto 24 hrs by LC-MS/MS analysis; assay type: ADME, organism-based; parameters: dose 1 mg/kg, time < 24 hrs, route iv; settings: in vivo; how it was run: as §1
[15] = Selectivity index, ratio of CC50 for human RD cells to EC50 for Enterovirus-D68 STL-2014-12 infected in human RD cells to; assay type: toxicity, cell-based; how it was run: as §2
[16] = Tmax in Sprague-Dawley rat at 5 mg/kg, po measured upto 24 hrs by LC-MS/MS analysis; assay type: ADME, organism-based; settings: in vivo; how it was run: as §1
[17] = AUC (0 to infinity) in Sprague-Dawley rat at 1 mg/kg, iv measured upto 24 hrs by LC-MS/MS analysis; assay type: ADME, organism-based; parameters: dose 1 mg/kg, time < 24 hrs, route iv; settings: in vivo; how it was run: as §1
[18] = Half life in Sprague-Dawley rat at 1 mg/kg, iv measured upto 24 hrs by LC-MS/MS analysis; assay type: ADME, organism-based; settings: in vivo; how it was run: as §1
[19] = test system: enterovirus D68; experiment: Antiviral activity against Enterovirus-D68 infected in human HeLa cells assessed as reduction in virus induced cytopathic effect incubated for […] by plaque reduction assay; assay type: functional, organism-based; settings: Enterovirus D
[20] = test system: RD; experiment: Cytotoxicity against human RD cells assessed as inhibition of cell viability by measuring ATP level incubated for 72 hrs by cell titer-glo luminescent cell viability assay; assay type: functional
How it was run: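 Uninfected RD cells seeded at 1.5 × 10^4/well and grown 24 h, then exposed to compound in 3-fold dilutions (0.01–200 μM), with DMSO as cell control. ATP read by CellTiter-Glo luminescence after 72 h; CC50 is the 50% cytotoxic concentration.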

[21] = test system: enterovirus D68; experiment: Antiviral activity against Enterovirus D68 infected in human RD cells assessed as reduction in thermal inactivation of virus at 55 degreeC at 12.5 uM incubated for 72 hrs by TCID50 assay; assay type: functional, organism-based
How it was run: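 Compound at 12.5 μM or DMSO was incubated with EV-D68 (2 × 10^6 PFU/ml) at 33 °C for 30 min. The mixture was heated for 2 min at temperatures between 37 and 59 °C, then cooled to 4 °C. Residual titre was measured by TCID50 on RD cells: 10-fold virus dilutions, CPE scored after 72 h, Reed–Muench calculation.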

[22] = test system: enterovirus D68; experiment: Antiviral activity against Enterovirus D68 infected in human RD cells assessed as inhibition of VP1 expression level incubated for 1.5 hrs by Western blot analysis; assay type: functional, organism-based; settings: dose 0.1-10 µM, DDE = dose-dependent effect
How it was run: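 RD cells (8.0 × 10^4 per well) were grown for 24 h, then infected with EV-D68 at MOI 0.01 for 1.5 h with gradient-diluted compound or DMSO. Lysates were made at 12 hpi in RIPA buffer and run on 10% SDS-PAGE. Blots were probed with anti-EV-D68 VP1 and anti-tubulin antibodies, with HRP secondary and ECL detection.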

[23] = test system: enterovirus D68; experiment: Antiviral activity against Enterovirus D68 infected in human RD cells assessed as inhibition of viral replication at 2 uM treated for 14 hrs by qRT-PCR analysis; assay type: functional, organism-based
How it was run: (§4)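 RD cells grown for 24 h were infected at 0 h with EV-D68 (MOI 0.01), and virus was washed off at 1 hpi. Compound at 2 μM or DMSO was added over set windows (0–1 h, after 1 hpi, or 0–14 h). Supernatants were collected at 14 hpi. Viral RNA copies were measured by qRT-PCR against a copy-number standard curve. Values are mean ± SD.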

[24] = test system: enterovirus D68; experiment: Antiviral activity against Enterovirus D68 infected in human RD cells assessed as inhibition of VP1 expression level incubated for 12 hrs by Hoechst 33342 staining based immunofluorescence assay; assay type: functional, organism-based; settings: dose 0.1-10 µM, DDE = dose-dependent effect
How it was run: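 RD cells were infected with EV-D68 at MOI 1 together with compound for 12 h. Cells were fixed in 4% formaldehyde for 30 min and permeabilized in 0.1% Triton X-100 for 30 min, then blocked with 5% bovine serum. Staining used rabbit anti-VP1 with an Alexa-546 secondary and 1 μM Hoechst33342 nuclear stain, imaged by fluorescence microscopy.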

[25] = test system: enterovirus D68; experiment: Antiviral activity against Enterovirus D68 infected in human RD cells assessed as inhibition of viral replication at 2 uM treated for 1 hr by qRT-PCR analysis; assay type: functional, organism-based; how it was run: as §4
[26] = test system: enterovirus D68; experiment: Antiviral activity against Enterovirus D68 infected in human RD cells assessed as inhibition of viral replication at 1 uM incubated for 1.5 hrs by crystal violet staining based plaque formation assay; assay type: functional, organism-based
How it was run: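 Overnight RD monolayers received serially diluted virus stock plus compound for 1.5 h. Supernatant was removed and cells were overlaid with 2× DMEM containing 2% low-melting agarose. At 72 hpi cells were fixed with 4% paraformaldehyde for 4 h at room temperature and stained with 1% crystal violet to count plaques.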

[27] = Metabolic stability in Beagle dog liver microsomes assessed as half life at 1 uM incubated upto 60 mins in presence of NADPH by LC-MS/MS analysis; assay type: ADME, Canis lupus familiaris, Microsome; settings: 1 h
How it was run: (§5)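 Test compound at 1 μM final was incubated at 37 °C with 0.5 mg/mL liver microsomal protein and 1 mM NADPH, alongside a no-NADPH control. Samples were quenched at 0, 5, 15, 30 and 60 min into solution containing verapamil internal standard, then centrifuged and analysed by LC-MS/MS. t1/2 and intrinsic clearance were derived from the extent of metabolism.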

[28] = Metabolic stability in human liver microsomes assessed as half life at 1 uM incubated upto 60 mins in presence of NADPH by LC-MS/MS analysis; assay type: ADME, Microsome; settings: 1 h; how it was run: as §5
[29] = Metabolic stability in rat liver microsomes assessed as half life at 1 uM incubated upto 60 mins in presence of NADPH by LC-MS/MS analysis; assay type: ADME, Microsome; settings: 1 h; how it was run: as §5
[30] = test system: enterovirus D68; experiment: Antiviral activity against Enterovirus D68 infected in human RD cells assessed as increase in viral RNA release temperature at 10 ug/ml incubated for 15 mins by particle release thermal stability assay (reference value: 52 degree C); assay type: functional; settings: dose 10 µg/ml, 0.25 h
[31] = Enterovirus D, STL-2014-12, RD, 72 h

SMILES | F [1] | selectivity ratio [2] | selectivity ratio [3] | selectivity ratio [4] | C0 [6] | EC50 [7] | EC50 [8] | t1/2 [9] | AUC [10] | EC50 [11] | Cmax [12] | AUC [13] | AUCt [14] | Ratio CC50/EC50 [15] | Tmax [16] | AUC [17] | t1/2 [18] | EC50 [5, 31] | CC50 [20] | Activity [21] | further results
CCc1nc(-c2cnc3ccc(-c4ccc(N)cc4)cc3c2)no1.Cl | 6.8% | > 159 | > 159 | > 185 | 1370 ng/mL | 60 nM | 70 nM | 1.06 h | 49.5 ng·h/mL | 70 nM | 36.1 ng/mL | 53.8 ng·h/mL | 157 ng·h/mL | > 139 | 0.417 h | 158 ng·h/mL | 0.309 h | – | – | – | EC50 ([5]; rd): 80 nM
Cc1cc(CCCOc2c(C)cc(-c3noc(C(F)(F)F)n3)cc2C)on1 [PLECONARIL] | – | > 156 | > 417 | > 333 | – | 300 nM | 240 nM | – | – | 640 nM | – | – | – | – | – | – | – | 400 nM | > 200000 nM | Active | EC50 [19]: 430 nM; selectivity ratio ([15]; RD cells, read-out: Ratio CC50/EC50): > 250
Nc1ccc(-c2ccc3ncc(-c4noc(C(F)(F)F)n4)cc3c2)cc1 [listing 1 of 2 here] | – | – | – | – | – | – | – | – | – | – | – | – | – | – | – | – | – | – | – | Active | Activity [22]: Dde; Activity [23]: Active; Activity [24]: Dde; Activity [25]: Active; Activity [26]: Active
Nc1ccc(-c2ccc3ncc(-c4noc(C(F)(F)F)n4)cc3c2)cc1 [listing 2 of 2 here] | 23.9% | – | – | – | 637 ng/mL | – | – | 1.21 h | 307 ng·h/mL | – | 108 ng/mL | 320 ng·h/mL | 253 ng·h/mL | > 50 | 1 h | 268 ng·h/mL | 1.92 h | 50 nM | > 2500 nM | – | t1/2 [27]: 0.288 h; t1/2 [28]: 2.47 h; t1/2 [29]: 0.683 h; T [30]: 55 °C
